Results gathered from unrelated publications.
Protocols differ between the studies behind these lines.
Technique: competition with immobilised ligand
RPS6KA4 C-terminal kinase domain: Ribosomal protein S6 kinase alpha-4, C-terminal kinase domain (RPS6KA4, Homo sapiens, UniProt O75676)
RPS6KA4 N-terminal kinase domain: Ribosomal protein S6 kinase alpha-4, N-terminal kinase domain (RPS6KA4, Homo sapiens, UniProt O75676)

| SMILES | target | test | setting | remaining binding [%] |
| --- | --- | --- | --- | --- |
| O=C(NCCCN1CCOCC1)c1ccc(Nc2ncc(Cl)c(-c3ccc(Cl)s3)n2)cc1 | RPS6KA4 C-terminal kinase domain | binding | 1 µM | 26 |
| CN(CCCC(F)(F)F)c1nccc(-c2cnn3ncccc23)n1 | RPS6KA4 N-terminal kinase domain | binding | 1 µM | 100 |
| O=C(NCc1ncc(C(F)(F)F)cc1Cl)c1ccc2c(c1)C1(CCS(=O)(=O)CC1)[C@@H](C1CC1)N2S(=O)(=O)c1ccc(F)cc1 | RPS6KA4 C-terminal kinase domain | cell-free assay | 1 µM | 84 |
| O=C(c1ccc(Nc2ncc(Cl)c(-c3cc4ccccc4s3)n2)cc1)N1CCC(N2CCCC2)CC1 | RPS6KA4 C-terminal kinase domain | binding | 1 µM | 13 |
| O=C(O)[C@H]1[C@H](Cn2nnc3ccccc3c2=O)CC[C@@H]1C(=O)c1ccc(OCCC2CCOCC2)cc1 | RPS6KA4 N-terminal kinase domain | cell-free assay | 1 µM | 100 |
| COc1ncc2cc3ccccc3nc2c1C#N | RPS6KA4 N-terminal kinase domain | cell-free assay | 5 µM | 94 |
| CSc1cccnc1N1CCN(Cc2nc3ccccc3[nH]2)CC1 | RPS6KA4 N-terminal kinase domain | cell-free assay | 1 µM | 94 |
| Nc1ncc2c(n1)-c1c([nH]c3ccc(C#CC4CC4)cc13)CCCC2 | RPS6KA4 N-terminal kinase domain | binding | 1 µM | 88 |
| COc1ccnn2ncc(-c3ccnc(N(C)C)n3)c12 | RPS6KA4 N-terminal kinase domain | binding | 1 µM | 97 |
| c1cncc(-c2cccc(Nc3nccc(NC4CCCCC4)n3)c2)c1 | RPS6KA4 N-terminal kinase domain | binding | 10 µM | 78 |
| Cc1c(C(=O)O)cc(-c2ccc(C3CCNCC3)cc2)c2ccc(-c3ccc(C(F)(F)F)cc3)cc12 | RPS6KA4 N-terminal kinase domain | binding | 1 µM | 88 |
| O=C(NCCCN1CCOCC1)c1ccc(Nc2nccc(-c3cc4ccccc4s3)n2)cc1 | RPS6KA4 N-terminal kinase domain | binding | 1 µM | 100 |
| COc1cnc(Nc2cccc(S(N)(=O)=O)c2)nc1N1CCN(c2ccccc2)CC1 | RPS6KA4 N-terminal kinase domain | binding | 1 µM | 94 |
| C[C@@H](c1ccc(-n2cnc3c(N)ncnc32)cc1)N1CCc2nn(C)c(Cc3ccccc3)c2C1=O | RPS6KA4 C-terminal kinase domain | binding | 0.1 µM | 84 |
| c1cnn2ncc(-c3ccnc(N4CCC45COC5)n3)c2c1 | RPS6KA4 C-terminal kinase domain | binding | 1 µM | 55 |
| Cc1cnc(Nc2ccc(C(=O)N3CCC(N4CCCC4)CC3)cc2)nc1-c1cc2ccccc2s1 | RPS6KA4 C-terminal kinase domain | binding | 1 µM | 3.8 |
| F[C@@H]1CCN(c2nccc(-c3cnn4ncccc34)n2)C1 | RPS6KA4 N-terminal kinase domain | binding | 1 µM | 90 |

| SMILES | target | test | setting | remaining binding [%] |
| --- | --- | --- | --- | --- |
| C[C@@]1(Cc2ccc(C#N)cc2)C(=O)N(c2cc(Cl)cc(Cl)c2)c2ncc(C(=O)NC3(c4nc(C5CCC5)no4)CC3)n21 | RPS6KA4 C-terminal kinase domain | cell-free assay | 1 µM | 100 |
| C[C@H]1CCN(c2nccc(-c3cnn4ncccc34)n2)C1 | RPS6KA4 C-terminal kinase domain | binding | 1 µM | 56 |
| C=CC(=O)N1CCC(C(=O)NCC(=O)N2CCN(c3nc(-c4cnc(N)nc4C(F)F)nc(N4CCOCC4)n3)CC2)CC1 | RPS6KA4 C-terminal kinase domain | binding | 1 µM | 100 |
| FC(F)(F)Oc1cccc(-c2cnc3ccc(-c4ccncc4)nn23)c1 | RPS6KA4 N-terminal kinase domain | binding | 5 µM | 97 |
| CNCc1ccccc1-c1csc([C@@H](C)Nc2nc(C)nc3cc(OC)c(OC)cc23)c1 | RPS6KA4 N-terminal kinase domain | cell-free assay | 1 µM | 100 |
| O=C(NCC1CCOCC1)c1n[nH]cc1NC(=O)c1c(F)cccc1F | RPS6KA4 N-terminal kinase domain | binding | 1 µM | 95 |
| COc1ccc2c(c1)O[C@@H](c1ccc(OC)c(OC)c1)C[C@H]2NC(=O)C1(c2ccc3c(c2)OC(F)(F)O3)CC1 | RPS6KA4 C-terminal kinase domain | cell-free assay | 1 µM | 81 |
| COc1cnc(Nc2cccc(S(N)(=O)=O)c2)nc1N1CCN(c2ccccc2)C(=O)C1 | RPS6KA4 C-terminal kinase domain | binding | 1 µM | 100 |
| CN(C)c1nccc(-c2cnc3ncccn23)n1 | RPS6KA4 C-terminal kinase domain | binding | 1 µM | 62 |
| Cc1c(NC(=O)c2cc(C(N)=O)nc3cc(F)ccc23)c(C(F)(F)F)nn1Cc1ccc(C#N)cc1 | RPS6KA4 C-terminal kinase domain | cell-free assay | 1 µM | 85 |
| O=C(c1ccc(Nc2nccc(-c3cc4ccccc4s3)n2)cc1)N1CCC(N2CCCC2)CC1 | RPS6KA4 C-terminal kinase domain | binding | 1 µM | 14 |
| O=C(Nc1c[nH]nc1C(=O)NC1CCNCC1)c1cc(F)cc(F)c1 | RPS6KA4 N-terminal kinase domain | binding | 1 µM | 100 |
| CN(c1nccc(-c2cnn3ncccc23)n1)C1CC1 | RPS6KA4 C-terminal kinase domain | binding | 1 µM | 100 |
| CNC(=O)[C@@H]1CC[C@@H](n2c(-c3ccc4cnccc4c3)nc3ccc(C(=O)NCc4cccc(C(N)=O)c4)cc32)C1 | RPS6KA4 C-terminal kinase domain | binding | 1 µM | 99 |
| O=C(c1ccc(Nc2ncc(Cl)c(-c3ccc(Cl)s3)n2)cc1)N1CCC(N2CCCC2)CC1 | RPS6KA4 C-terminal kinase domain | binding | 1 µM | 18 |
| Cc1cnn2ncc(-c3ccnc(N(C)C)n3)c2c1 | RPS6KA4 N-terminal kinase domain | binding | 1 µM | 97 |
| CCN1CCN(Cc2ccc(C(=O)Nc3ccc(C)c(Oc4ccc5c(c4)CC(=O)N5)c3)cc2C(F)(F)F)CC1 | RPS6KA4 N-terminal kinase domain | binding | 1 µM | 100 |
